# Measured values from ChEMBL document CHEMBL5335788, “Synthesis and evaluation of aromatic BDSF bioisosteres on biofilm formation and colistin sensitivity in pathogenic bacteria” (Eur J Med Chem, 2023).
# Calls of active or inactive are those of the source. No cut-off for these calls is given here.
# Assays:
# [1] = tested on: Stenotrophomonas maltophilia; assay: Antimicrobial activity against Stenotrophomonas maltophilia K279a assessed as microbial growth inhibition at 50 uM incubated for 20 hrs by broth microdilution method; type: functional, organism-based
# Summary of the method: (§1)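 Overnight cultures in cation-adjusted Mueller-Hinton broth, subcultured 1:100; log-phase cells at final 1×10^5 cfu/mL exposed to sulfonamide at final 0.05 mM (from 10 mM DMSO stock) for 20 h at 37 °C. OD550 read after shaking. Growth expressed as percent of 0.5% DMSO control wells. Screened at least twice.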
# [2] = tested on: Pseudomonas aeruginosa; assay: Antimicrobial activity against Pseudomonas aeruginosa PAO1 assessed as microbial growth inhibition at 50 uM incubated for 20 hrs by broth microdilution method; type: functional, organism-based; summary of the method: as §1
# [3] = tested on: Acinetobacter baumannii; assay: Antimicrobial activity against Acinetobacter baumannii ATCC 15308 assessed as microbial growth inhibition at 50 uM incubated for 20 hrs by broth microdilution method; type: functional, organism-based; summary of the method: as §1
# [4] = tested on: Burkholderia cepacia; assay: Potentiation of colistin-induced antibacterial activity against Burkholderia cepacia R6193 assessed as colistin MIC at 50 uM incubated for 20 hrs by susceptibility testing (Rvb > 256 ug/ml); type: functional
# Summary of the method: (§2)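 Colistin MIC by broth microdilution in cation-adjusted Mueller-Hinton broth, log-phase cells at final 5×10^5 cfu/mL. Two-fold colistin dilutions in duplicate with sulfonamide at final 0.05 mM (from 10 mM DMSO stock); 20 h at 37 °C. OD550 read. MIC taken as the lowest colistin level reducing growth ≥80% versus growth control. At least two replicates.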
# [5] = tested on: Pseudomonas aeruginosa; assay: Potentiation of colistin-induced antibacterial activity against Pseudomonas aeruginosa assessed as colistin MIC at 50 uM incubated for 20 hrs by susceptibility testing (reference value: 1 to 2 ug/ml); type: functional; summary of the method: as §2
# [6] = tested on: Pseudomonas aeruginosa; assay: Inhibition of biofilm formation in Pseudomonas aeruginosa PAO1 at 0.05 mM incubated for 24 hrs by crystal violet method; type: functional, organism-based
# Summary of the method: (§3)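 Crystal violet assay in LB: log-phase bacteria at final 1×10^5 cfu/mL with sulfonamide at final 0.05 mM, 24 h at 37 °C. Biomass read at OD620, then wells washed, biofilm heat-fixed 65 °C 15 min, stained 0.1% crystal violet 15 min, dye eluted in 30% acetic acid, OD550 read. Neat DMSO control taken as 100%. Duplicates, at least two independent experiments; one-way ANOVA.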
# [7] = tested on: Stenotrophomonas maltophilia; assay: Potentiation of colistin-induced antibacterial activity against Stenotrophomonas maltophilia K279a assessed as colistin MIC at 50 uM incubated for 20 hrs by susceptibility testing (reference value: 2 to 8 ug/ml); type: functional; summary of the method: as §2
# [8] = tested on: Acinetobacter baumannii; assay: Potentiation of colistin-induced antibacterial activity against Acinetobacter baumannii ATCC 15308 assessed as colistin MIC at 50 uM incubated for 20 hrs by susceptibility testing (reference value: 0.25 to 0.5 ug/ml); type: functional; summary of the method: as §2
# [9] = tested on: Stenotrophomonas maltophilia; assay: Inhibition of biofilm formation in Stenotrophomonas maltophilia K279a clinical isolate of rpf-1 subpopulation at 0.05 mM incubated for 24 hrs by crystal violet method; type: functional, organism-based; summary of the method: as §3
# [10] = tested on: Burkholderia multivorans; assay: Inhibition of biofilm formation in Burkholderia multivorans B10 at 0.05 mM incubated for 24 hrs by crystal violet method relative to control; type: functional; settings: B10, 24 h; summary of the method: as §3
# [11] = Toxicity in Galleria mellonella larva assessed as larval survival at 50 uM
# [12] = tested on: Burkholderia cenocepacia; assay: Potentiation of colistin-induced antibacterial activity against Burkholderia cenocepacia 289 assessed as colistin MIC at 50 uM incubated for 20 hrs by susceptibility testing (Rvb > 256 ug/ml); type: functional; summary of the method: as §2
# [13] = tested on: Escherichia coli; assay: Inhibition of biofilm formation in Escherichia coli ATCC 9637 at 0.05 mM incubated for 24 hrs by crystal violet method relative to control; type: functional; settings: ATCC 9637, 24 h; summary of the method: as §3
# [14] = tested on: Escherichia coli; assay: Potentiation of colistin-induced antibacterial activity against Escherichia coli ATCC 9637 assessed as colistin MIC at 50 uM incubated for 20 hrs by susceptibility testing (reference value: 0.125 to 0.25 ug/ml); type: functional; summary of the method: as §2
# [15] = tested on: Burkholderia multivorans; assay: Antimicrobial activity against Burkholderia multivorans B10 assessed as microbial growth inhibition at 50 uM incubated for 20 hrs by broth microdilution method; type: functional, organism-based; summary of the method: as §1
# [16] = tested on: Escherichia coli; assay: Antimicrobial activity against Escherichia coli ATCC 9637 assessed as microbial growth inhibition at 50 uM incubated for 20 hrs by broth microdilution method; type: functional, organism-based; summary of the method: as §1
# [17] = tested on: Burkholderia multivorans; assay: Potentiation of colistin-induced antibacterial activity against Burkholderia multivorans B10 assessed as colistin MIC at 50 uM incubated for 20 hrs by susceptibility testing (Rvb > 128 ug/ml); type: functional; summary of the method: as §2
# [18] = tested on: Stenotrophomonas maltophilia; assay: Potentiation of colistin-induced antibacterial activity against Stenotrophomonas maltophilia K279a infected in Galleria mellonella larva at 50 uM; type: functional, organism-based
# Summary of the method: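 Larvae 300–400 mg, at least 15 per group, infected in last proleg with 1×10^4 cfu S. maltophilia K279a in PBS. After 60 min at 37 °C, chilled 15 min on ice, then injected with 5 μL PBS holding colistin at final 0.5 μg/mL, sulfonamide at final 50 μM, or both; 0.5% DMSO vehicle control. Kept at 37 °C, survival scored every 24 h for Kaplan-Meier curves. At least two larval batches.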
# [19] = Toxicity in Galleria mellonella larva assessed as larval survival at 50 uM in presence of colistin
Compound,growth inhibition (GI) [1],growth inhibition (GI) [2],growth inhibition (GI) [3],MIC [4] [µg/mL],MIC [5] [µg/mL],inhibition [6],MIC [7] [µg/mL],MIC [8] [µg/mL],inhibition [9],inhibition at 50 µM [10] [%],Activity [11],MIC [12] [µg/mL],inhibition at 50 µM [13] [%],MIC [14] [µg/mL],growth inhibition (GI) [15],growth inhibition (GI) [16],MIC [17] [µg/mL],Activity [18],Activity [19]
CCCCCCCCCc1ccccc1C(=O)NS(=O)(=O)c1ccc(I)cc1,Active,inactive,inactive,> 256,8,inactive,4,2,inactive,35,Non-Toxic,> 256,68,> 1,Active,inactive,> 128,–,–
CCCCCCCCCc1ccccc1C(=O)NS(=O)(=O)C(C)(C)C,–,inactive,inactive,> 256,1,inactive,0.5,0.25,inactive,> 35,Non-Toxic,> 256,–,0.5,–,inactive,> 128,Active,Non-Toxic
